Compound activity: PubChem, several laboratories
PostGolgi ctrl = inhibits growth of the yeast control strain. inhibition, % at 10 µM. 98,000 tested, 5% active. efflux-deficient yeast background strain, growth absorbance A615, 16 h
PostGolgi yeast = growth inhibition of a yeast mutant, post-Golgi transport screen | post-Golgi transport phenotypic cell assay | inhibition, % at 10 µM | 98,000 tested, 0.9% active | AID 739;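 note: yeast cells grown in 1536-well plates; yeast grown about 18 h at 30C before absorbance read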
tolC growth inh = E. coli tolC mutant growth inhibition; E. coli BW25113 tolC mutant growth, OD615; growth inhibition, % at 10 µM (by protocol); 65,000 tested, 2.2% active; AID 573;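 active = growth inhibition at or above a cutoff equal to the mean over every tested compound plus 3 SD, cut at about 60% in these data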;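 note: growth measured after 20 h incubation at 37 °C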
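Test system: tolC-deleted E. coli BW25113; medium: LB with kanamycin 50 µg/mL; compound: single-point testing at 10 µM; incubation: 20 h compound exposure of bacteria at 37 °C; signal: OD at 615 nm; evaluation: growth inhibition in percent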
Cav3 T inh = inhibitors of human Cav3.2 T-type calcium channel; O95180; Cav3.2-expressing cells, Fluo-4 calcium fluorescence FDSS; stronger effect = lower value; B-score at 10 µM; 100,000 tested, 4% active;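 active = single-dose well whose peak fluorescence ratio is a statistical outlier from its plate by either plate-standardised score or position-corrected B-score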
PTK2B oligo ant = antagonists of human Pyk2 oligomerization. Q14289. Q293 cells, Pyk2 FERM NanoBiT luminescence; stronger effect = lower value. z-score (the deposit names both 25 µM and 10 µM). 99,000 tested, 0.83% active;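 active = Z-score of -3 or lower, scaled per plate to the spread of control and sample wells; inactive = z-score above -3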;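 note: negative z-score means lost luminescence so less FERM oligomerization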
E coli WT exp = E. coli BW25113 growth inhibition, expanded screen | growth inhibition, % at 100 µM | AID 710 | OD600 absorbance | 98,000 tested, 0.15% active;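 active = growth inhibition above about 50% at one test dose, limit read from the data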;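 note: growth measured after 20 h incubation at 37 °C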
Starred values were filed as active, the others as inactive; / = no result shown. Hits are enriched below; roughly 8.7% of the tested compounds scored in any of these assays. Cut-off read from the data, not from the text of the source, unless noted: active = inhibition above about 30%; inactive = the rest.

SMILES	PostGolgi ctrl	PostGolgi yeast	tolC growth inh	Cav3 T inh	PTK2B oligo ant	E coli WT exp
COc1ccc(-c2nnn(CC(=O)NCCc3c[nH]c4ccccc34)n2)cc1OC	8	7	/	-1.8	0.93	-12
O=C(CSCC(=O)OCn1nnc2ccccc2c1=O)Nc1ccc(Cl)cc1	32*	0	-7	/	0.26	3
O=C(NCc1cccs1)C1CCN(S(=O)(=O)c2cccc3nsnc23)CC1	-8	-9	-14	0.57	1.2	-2
CCOc1ccc(C2=NNC(c3cccs3)=Nc3ccc(OC)cc32)cc1OCC	/	/	/	-8.1*	-0.01	/
CC(C)(C)N(Cc1ccccc1)C(=O)c1ccc2c(c1)OCCO2	7	-7	51	-4.3*	-1.4	-5
CCCN(CCC)S(=O)(=O)c1ccc(C(=O)Nc2nnc(CSC)o2)cc1	12	12	99*	-1.5	-2.1	6
CCC(C)NC(=O)C1CCN(S(=O)(=O)c2ccc(OC)cc2)CC1 (stereo not drawn)	0	1	/	0.24	1.8	-5
c1ccc2[nH]c(CSc3ncnc4c3oc3ccccc34)nc2c1	11	0	54	-3	-0.88	-7
COc1ccccc1CN(Cc1cc2cc(C)ccc2[nH]c1=O)Cc1nnnn1Cc1ccco1	11	0	21	-4.4*	0.33	-16
CC(C)Sc1nnc([C@H](Cc2c[nH]c3ccccc23)NC(=O)OC(C)(C)C)o1	16	-7	/	-4.1*	-2	9
CCCCOc1ccc(NC2=NC3(CCCCC3)N=C(N)N2)cc1	30	-3	99*	/	0.7	59*
NC(=O)[C@H]1CC2(CC(c3cccc(NC(=O)COc4ccc(Cl)cc4)c3)=NO2)CN1C(=O)C(c1ccccc1)c1ccccc1 (stereo partly drawn)	/	/	/	-2.2	/	/
CCC(C(=O)NC1CCCC1)N(Cc1ccco1)C(=O)Cn1nnc(-c2ccc(C)cc2)n1 (stereo not drawn)	16	-1	0	-3.7*	-0.45	3
N#Cc1ccccc1OCC(=O)Nc1c(C(=O)C2CC2)oc2ccccc12	5	-2	-9	0.47	-0.86	-6
CCCC(C(=O)c1ccccc1)n1cncn1 (stereo not drawn)	-11	2	-19	0.81	-0.89	0
BrC(=C\c1ccccc1)/C=N/N1CCN(c2ccccn2)CC1	38*	-4	/	0.43	0.88	-3
COc1[nH]c(/N=C/c2ccccc2)c(C#N)c1C#N	9	-3	-13	-5.9*	-0.44	-4
CCCn1c(C)cc(C(=O)CN2C(=O)c3ccccc3C2=O)c1C	/	/	-1	/	/	/
O=C1CN(C(=O)c2ccccc2)c2ccccc2N1	19	-4	-10	1.1	-0.85	3
CCCCOC(=O)CSc1nnc(-c2ccc(Cl)cc2Cl)o1	16	-1	73*	-0.12	2	11
CCn1c(-c2ccccc2Cl)nn(CC(=O)Nc2cc(Cl)ccc2Cl)c1=S	27	-5	/	-4.8*	-0.71	0
O=S(=O)(/N=C(/c1ccc(Cl)cc1)N1CCOCC1)c1ccc(Cl)cc1	-1	-4	/	0.46	1.8	4
CC(C)(C)c1[nH]nc2c1C(Cc1ccccc1)C(C#N)=C(N)O2 (stereo not drawn)	40*	-7	64*	-3	0.3	10
COc1ccc(OC)c(C2=Nn3c(nnc3-c3cc(OC)c(OC)c(OC)c3)SC2)c1	24	9	14	-0.66	-3.1*	-1
CCOC(=O)c1cc(C(=O)c2cccs2)n2ccc(C(C)=O)cc12	82*	1	/	-0.15	-1.1	-11
CC(NC(=O)NC1CCCCC1)C(c1cccs1)N1CCN(C)CC1 (stereo not drawn)	4	-9	2	0.99	/	7
CC(C)(C)Nc1nc(NC(C)(C)C)nc(-n2ccnc2)n1	33*	0	44	-0.16	-2.2	-12
COc1ccccc1NC(=O)C1=C(C)Nc2nc(-c3cccs3)nn2C1c1cccnc1 (stereo not drawn)	-5	3	-13	-0.29	/	-2
C=C(C)C(=O)Nc1cccc(C2=NOC3(C2)C[C@@H](C(N)=O)N(C(=O)CC(c2ccccc2)c2ccccc2)C3)c1 (stereo partly drawn)	/	/	/	-0.32	/	/
COC(=O)c1sccc1NC(=O)CSc1ccccc1NS(=O)(=O)c1ccc(Br)cc1	32*	-20	/	-3	0.37	-15
